# From ChEMBL document CHEMBL3351346, “Design, synthesis, structure-function relationship, bioconversion, and pharmacokinetic evaluation of ertapenem prodrugs” (J Med Chem, 2014)
# Key:
# [1] = Stability in rat plasma assessed as compound remaining at 50 uM at 37 degC after 60 mins by LC-MS/MS method; type: ADME, cell-free; details: read-out: Stability
# How it was run: (§1)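 Prodrugs were incubated in rat or human plasma for 60 min. Disappearance of prodrug and concomitant appearance of ertapenem were followed by LC-MS/MS, and in selected cases monoesters from partial hydrolysis were also monitored. Ertapenem itself was incubated the same way as a control.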
# [2] = Stability in human plasma assessed as compound remaining at 50 uM at 37 degC after 60 mins by LC-MS/MS method; type: ADME, cell-free; details: read-out: Stability; how it was run: as §1
# [3] = Stability in pH 2.0 simulated gastric fluid assessed as compound degradation to beta-lactam ring open products at 1 uM after 60 mins by LC-MS/MS method; type: ADME; details: read-out: Drug degradation
# How it was run: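 Incubation was in simulated gastric fluid (SGF, pH 2.0) for 60 min, with loss to the β-lactam ring-opened product measured by LC-MS/MS.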
# [4] = Stability in pH 6.5 simulated gastrointestinal fluid assessed as compound remaining at 50 uM after 3 hrs by LC-MS/MS method; type: ADME; details: read-out: Stability
# How it was run: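 Compounds at 50 μM were incubated in fasted-state simulated intestinal fluid (FaSSIF, pH 6.5) for over 3 h. Percent remaining was determined by LC-MS/MS.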
# [5] = Stability in pH 7.4 phosphate buffer assessed as compound remaining at 50 uM after 3 hrs by LC-MS/MS method; type: physicochemical; details: read-out: Stability
# [6] = tested on: Rattus norvegicus; test: (§2) AUC (0 to 8 hrs) in fasted Sprague-Dawley rat at 10 mg/kg dosed through intraduodenal route by LC-MS/MS method; type: ADME, organism-based, Plasma; parameters: time < 8 hr, dose 10 mg/kg, route intraduodenal; details: in vivo, other, 8 h, BLD = below limit of detection
# How it was run: (§3)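 Prodrugs were given intraduodenally to bypass stomach acid. Plasma was sampled at intervals over 8 h, and parent prodrug, the two monoester metabolites and ertapenem were quantified by LC-MS/MS. The lower limit of quantitation was 5 nM. AUC(0–8) was used, and it differed from AUC(0–∞) by ±20%. Vehicles were 30% Captisol or 0.5% methylcellulose, as solution or suspension depending on compound.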
# [7] = tested on: Rattus norvegicus; test: AUC (0 to 8 hrs) in fasted Sprague-Dawley rat assessed as ertapenem level at 10 mg/kg dosed through intraduodenal route by LC-MS/MS method; type: ADME, organism-based, Plasma; parameters: time < 8 hr, dose 10 mg/kg, route intraduodenal; details: in vivo, other; how it was run: as §3
# [8] = tested on: Rattus norvegicus; test: Oral bioavailability in fasted Sprague-Dawley rat assessed as ertapenem level at 10 mg/kg dosed through intraduodenal route by LC-MS/MS method; type: ADME, organism-based; details: in vivo
# How it was run: (§4)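 After intraduodenal dosing, plasma over 8 h was analysed by LC-MS/MS. Bioavailability was calculated as dose-normalized AUC of ertapenem formed from the prodrug divided by dose-normalized AUC of ertapenem dosed iv. Vehicle was 30% Captisol or 0.5% methylcellulose.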
# [9] = tested on: Rattus norvegicus; test: Oral bioavailability in fasted Sprague-Dawley rat assessed as ertapenem and monoetser metabolites level at 10 mg/kg dosed through intraduodenal route by LC-MS/MS method; type: ADME, organism-based; details: in vivo
# How it was run: (§5)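 Total absorption followed intraduodenal dosing with LC-MS/MS of plasma over 8 h. It was calculated as the combined dose-normalized AUC of circulating parent prodrug, ertapenem and two monoesters, divided by dose-normalized AUC of ertapenem given iv. Vehicle was 30% Captisol or 0.5% methylcellulose.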
# [10] = (§6) AUC (0 to 8 hrs) in fasted Beagle dog at 10 mg/kg dosed through intraduodenal route by LC-MS/MS method; type: ADME, organism-based, Canis lupus familiaris, Plasma; parameters: time < 8 hr, dose 10 mg/kg, route intraduodenal; details: Beagle, plasma; how it was run: as §3
# [11] = tested on: Canis familiaris; test: AUC (0 to 8 hrs) in fasted Beagle dog assessed as ertapenem level at 10 mg/kg dosed through intraduodenal route by LC-MS/MS method; type: ADME, organism-based, Canis lupus familiaris, Plasma; parameters: time < 8 hr, dose 10 mg/kg, route intraduodenal; details: in vivo, other; how it was run: as §3
# [12] = tested on: Canis familiaris; test: AUC (0 to 8 hrs) in fasted Beagle dog assessed as 8-OH, C-3 ester level at 10 mg/kg dosed through intraduodenal route by LC-MS/MS method; type: ADME, organism-based, Canis lupus familiaris, Plasma; parameters: time < 8 hr, dose 10 mg/kg, route intraduodenal; details: in vivo, other; how it was run: as §3
# [13] = tested on: Canis familiaris; test: AUC (0 to 8 hrs) in fasted Beagle dog assessed as 8-OH, benzoate ester level at 10 mg/kg dosed through intraduodenal route by LC-MS/MS method; type: ADME, organism-based, Canis lupus familiaris, Plasma; parameters: time < 8 hr, dose 10 mg/kg, route intraduodenal; details: in vivo, other; how it was run: as §3
# [14] = tested on: Canis familiaris; test: Oral bioavailability in fasted Beagle dog assessed as ertapenem level at 10 mg/kg dosed through intraduodenal route by LC-MS/MS method; type: ADME, organism-based, Canis lupus familiaris; details: in vivo; how it was run: as §4
# [15] = tested on: Canis familiaris; test: Oral bioavailability in fasted Beagle dog assessed as assessed as ertapenem and monoetser metabolites level at 10 mg/kg dosed through intraduodenal route by LC-MS/MS method; type: ADME, organism-based, Canis lupus familiaris; details: in vivo; how it was run: as §5
# [16] = tested on: Rattus norvegicus; test: AUC (0 to 8 hrs) in fasted Sprague-Dawley rat assessed as 8-OH, C-3 ester level at 10 mg/kg dosed through intraduodenal route by LC-MS/MS method; type: ADME, organism-based, Plasma; parameters: time < 8 hr, dose 10 mg/kg, route intraduodenal; details: in vivo, other, BLD = below limit of detection; how it was run: as §3
# [17] = tested on: Canis familiaris; test: as §6; type: ADME, organism-based, Canis lupus familiaris, Plasma; parameters: time < 8 hr, dose 10 mg/kg, route intraduodenal; details: in vivo, other, 8 h, BLD = below limit of detection; how it was run: as §3
# [18] = as §2; type: ADME, organism-based, Plasma; parameters: time < 8 hr, dose 10 mg/kg, route intraduodenal; details: Sprague-Dawley, plasma; how it was run: as §3
# [19] = AUC (0 to 8 hrs) in fasted Beagle dog at 6.18 mg/kg dosed through intraduodenal route by LC-MS/MS method; type: ADME, organism-based, Canis lupus familiaris; parameters: time < 8 hr, dose 6.18 mg/kg, route intraduodenal; details: plasma; how it was run: as §3
# [20] = tested on: Canis familiaris; test: AUC (0 to 8 hrs) in fasted Beagle dog assessed as ertapenem level at 6.18 mg/kg dosed through intraduodenal route by LC-MS/MS method; type: ADME, organism-based, Canis lupus familiaris, Plasma; parameters: time < 8 hr, dose 6.18 mg/kg, route intraduodenal; details: in vivo, other; how it was run: as §3
# [21] = tested on: Canis familiaris; test: AUC (0 to 8 hrs) in fasted Beagle dog assessed as 8-OH, C-3 ester level at 6.18 mg/kg dosed through intraduodenal route by LC-MS/MS method; type: ADME, organism-based, Canis lupus familiaris, Plasma; parameters: time < 8 hr, dose 6.18 mg/kg, route intraduodenal; details: in vivo, other; how it was run: as §3
# [22] = tested on: Canis familiaris; test: AUC (0 to 8 hrs) in fasted Beagle dog assessed as 8-OH, benzoate ester level at 6.18 mg/kg dosed through intraduodenal route by LC-MS/MS method; type: ADME, organism-based, Canis lupus familiaris, Plasma; parameters: time < 8 hr, dose 6.18 mg/kg, route intraduodenal; details: in vivo, other; how it was run: as §3
# [23] = tested on: Canis familiaris; test: Oral bioavailability in fasted Beagle dog assessed as ertapenem level at 6.18 mg/kg dosed through intraduodenal route by LC-MS/MS method; type: ADME, organism-based, Canis lupus familiaris; details: in vivo; how it was run: as §4
# [24] = tested on: Canis familiaris; test: Oral bioavailability in fasted Beagle dog assessed as assessed as ertapenem and monoetser metabolites level at 6.18 mg/kg dosed through intraduodenal route by LC-MS/MS method; type: ADME, organism-based, Canis lupus familiaris; details: in vivo; how it was run: as §5
# [25] = Oral drug absorption in fasted Beagle dog at 6.18 mg/kg dosed through intraduodenal route by LC-MS/MS method; type: ADME, organism-based, Canis lupus familiaris; parameters: dose 6.18 mg/kg, route intraduodenal; details: in vivo; how it was run: as §5
SMILES,"remaining at 1 h, 50 µM [1] [%]","remaining at 1 h, 50 µM [2] [%]","degraded at 1 h, 1 µM [3] [%]","remaining at 3 h, 50 µM [4] [%]","remaining at 3 h, 50 µM [5] [%]",AUC [6],AUC [7] [µM·h],F [8] [%],F [9] [%],AUC [11] [µM·h],F [14] [%],F [15] [%],also measured
C[C@@H](O)[C@H]1C(=O)N2C(C(=O)OCC(F)(F)F)=C(S[C@@H]3CN[C@H](C(=O)Nc4cccc(C(=O)OCC(F)(F)F)c4)C3)[C@H](C)[C@H]12,3,6,> 25,> 95,> 95,BLD,1.7,3,3,6.7,10.2,12,AUC(0-t) at 8 h [10]: 0.2 µM·h; AUC [12]: 0.8 µM·h; AUC [13]: 0.2 µM·h
CC(C)C(=O)OCOC(=O)C1=C(S[C@@H]2CN[C@H](C(=O)Nc3cccc(C(=O)[O-])c3)C2)[C@H](C)[C@@H]2[C@@H]([C@@H](C)O)C(=O)N12.[Na+],0,15,> 25,> 95,> 95,BLD,0.7,1.2,1.2,,,,AUC [16]: BLD
C[C@@H](O)[C@H]1C(=O)N2C(C(=O)OCc3oc(=O)oc3C(C)(C)C)=C(S[C@@H]3CN[C@H](C(=O)Nc4cccc(C(=O)OCc5oc(=O)oc5C(C)(C)C)c4)C3)[C@H](C)[C@H]12,0,10,> 25,> 95,> 95,BLD,0.2,0.3,0.3,0.2,0.4,0.4,AUC [17]: BLD
CC(C)c1oc(=O)oc1COC(=O)C1=C(S[C@@H]2CN[C@H](C(=O)Nc3cccc(C(=O)OCc4oc(=O)oc4C(C)C)c3)C2)[C@H](C)[C@@H]2[C@@H]([C@@H](C)O)C(=O)N12,6,8,> 25,> 95,> 95,BLD,0.4,0.9,0.9,,,,
CC(C)OC(=O)C1=C(S[C@@H]2CN[C@H](C(=O)Nc3cccc(C(=O)OC(C)C)c3)C2)[C@H](C)[C@@H]2[C@@H]([C@@H](C)O)C(=O)N12,0,16,> 25,> 95,> 95,,< 0.1,< 0.1,0.1,,,,AUC(0-t) at 8 h [18]: 0.09 µM·h; AUC(0-t) at 8 h [19]: 1.6 µM·h; AUC [20]: 0.2 µM·h; AUC [21]: 0.2 µM·h; AUC [22]: 0.3 µM·h; F [23]: 0.5%; F [24]: 5.1%; Fa [25]: 5.1%
